In the library only some 3.1% were active in any assay of this set; here they are far more common.
rCAG RNA binder: binders of r(CAG) RNA repeats, primary screen, biochemical, fluorescence; r(CAG) RNA repeat, TO-PRO-1 dye displacement fluorescence; inhibition, % at 3 µM; 370,000 compounds, 1.3% hits; AID 651821, 2012;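 active = inhibition above the plate cutoff, the mean of all test compounds on that plate plus 3 SD, cut at about 35% in these data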;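 also: 0% = DMSO alone and 100% = 100 µM mitoxantrone as full dye displacement; higher means more dye released from RNA so lower well fluorescence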
UHRF1 MBD2 ctr: UHRF1 methylated DNA binding inhibitors, primary screen, counter-screen for MBD2 inhibitor project, biochemical, TR-FRET, human UHRF1, single concentration; inhibition, % at 4.4 µM; UHRF1 binding to methylated oligo; 370,000 compounds, 0.75% hits; in the data active = inhibition above about 21%;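 also: UHRF1 SRA domain binding a hemimethylated CpG hairpin DNA probe; 0% = median of test compound wells and 100% = reference inhibitor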
LEDGF integ inh: blockers of LEDGF/p75-dependent integrase strand transfer – biochemical, TR-FRET, high throughput, primary screen; HIV-1 integrase (with human LEDGF/p75); TR-FRET IN-LEDGF/p75 DNA integration, Eu/Cy5; inhibition, % at 3.7 µM; 370,000 compounds, 0.64% hits; AID 743269, 2014;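 active = inhibition above the screen-wide mean plus 3 SD, cut at about 13% in these data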;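 also: signal is the Cy5 over europium emission ratio at 671 and 618 nm; 0% = plate median of compound wells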
ATG4B inhibitor: ATG4B protease inhibitors, primary screen, biochemical, fluorescence, uHTS. ATG4B cleavage of LC3-PLA2, NBD-HPC fluorescence, 1 h. 340,000 compounds, 0.51% hits. Cysteine protease ATG4B (Homo sapiens), Q9Y4P1. inhibition, % at 8.33 µM; in the data active = inhibition above about 40%
MBD2 DNA inh: inhibitors of MBD2 binding to methylated DNA, primary screen, biochemical, TR-FRET, DNA-binding domain, human | Methyl-CpG-binding domain protein 2 (Homo sapiens), Q9UBB5 | MBD2 binding to methylated oligonucleotide | inhibition, % at 4.4 µM | 370,000 compounds, 0.31% hits | AID 686964, 2013; in the data active = inhibition above about 13%
CSN inh: inhibitors of CSN-mediated cullin deneddylation, primary screen, biochemical, fluorescence polarization, uHTS; Purified CSN, SCF-Nedd8-OG deneddylation; 360,000 compounds, 0.38% hits; AID 651999, 2013; COP9 signalosome complex subunit 5 (Homo sapiens), Q92905; inhibition, % at 12.5 µM;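 active = pattern-corrected inhibition above about 35%, with an unprinted fluorescence ratio check between 0.5 and 1.5, limit read from the data, passing the limit was not always enough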;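 also: 0% = enzyme with substrate and 100% = substrate without enzyme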
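Test system: Human Csn5 produced in HEK293T cells | Compound: 12.5 µM single point | Times: 90 min, room temperature | Signal: Fluorescence polarization readout | Read-out basis: % inhibition of substrate cleavage by Csn5 | Controls: no-enzyme wells high, enzyme-with-substrate wells low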
ATG4B confirm: ATG4B protease inhibitors, retest, confirmation, biochemical, fluorescence, single concentration | shares compounds with ATG4B inhibitor | ATG4B protease fluorescent substrate cleavage assay | inhibition, % at 8.33 µM | 320 compounds, 92% hits | AID 504757, 2011; in the data active = inhibition above about 39%
PLA2 ctr: PLA2 enzyme inhibition, counter-screen for ATG4B inhibitor project, biochemical, single concentration, uHTS hits | inhibition, % at 8.33 µM | 1,600 compounds, 66% hits | AID 588402, 2011 | purified PLA2, NBD-C6-HPC fluorescence, 45 min | shares compounds with ATG4B inhibitor; in the data active = inhibition above about 50%
* = called active by the depositor; . = no result given.

SMILES	rCAG RNA binder	UHRF1 MBD2 ctr	LEDGF integ inh	ATG4B inhibitor	MBD2 DNA inh	CSN inh	PLA2 ctr	others
COc1ccc2cc3cc(C(=O)N4CC(C)CC(C)C4)oc3nc2c1 (stereo unspecified)	.	.	.	49.2*	.	2.0	54.1*
CCn1c(=O)cc(SCC(=O)NCCCN2CCC(C)CC2)c2ccccc21	-3.5	-2.3	3.7	-5.7	-0.1	5.0	.
O=S1(=O)c2ccc(N3CCN(Cc4ccccc4F)CC3)cc2Oc2ccccc2CN1Cc1cn(Cc2ccccc2C(F)(F)F)nn1	12.4	-1.9	2.2	.	-7.2	.	.
CC(C)(C)c1ccc(OCc2ccc(C(=O)N/N=C3\CC4CC=CC34)cc2)cc1 (stereo unspecified)	-1.3	-1.9	-0.4	48.8*	4.5	-0.1	55.6*
C/C(=N\NS(=O)(=O)c1ccc(Br)cc1)c1ccncc1	-0.6	0.5	0.7	-5.7	-0.3	-4.0	.
CCN(Cc1ccc2c(c1)OCO2)C(=O)CSc1nc(C)nc2sc(C)c(C)c12	0.5	0.2	3.8	58.4*	-0.2	5.7	74.7*
CCC(=O)N1CCc2cc(Br)c(S(=O)(=O)N3CCC(C(=O)NC(C)(C)C)CC3)cc21	1.8	-1.1	-0.7	.	-0.7	.	.
O=C(c1cc(Cl)cc(Cl)c1)N1CC[C@H]2[C@H](CCCN2Cc2ccc(F)cc2)C1	1.4	-2.0	-0.4	.	-2.4	.	.
Cc1ccccc1N1C(=O)CN(Cc2sccc2C)C1=S	1.1	6.9	-1.8	65.2*	7.2	-3.3	78.9*
CS(=O)(=O)N[C@@H]1C[C@@H]2O[C@H](CO)CC[C@@H]2O[C@@H]1CCc1ccc(-c2ccccc2F)cc1	1.6	0.3	3.3	.	-1.1	.	.
O=C(CCCN1C(=O)/C(=C/c2ccccc2Cl)SC1=S)NNC(=O)c1ccccc1	-0.1	0.5	4.6	50.4*	2.3	0.5	31.1	ATG4B confirm=54.8*
O=[N+]([O-])c1ccccc1Nc1c2ccccc2nc2ccccc12	8.9	-4.1	1.7	-1.9	-1.8	8.6	.
COc1ccc(-n2nc(C(=O)NCC(=O)NCC3CCCO3)c3ccccc3c2=O)c(OC)c1 (stereo unspecified)	-4.3	1.5	4.4	-2.2	-3.4	-0.1	.
COc1ccc(C)cc1S(=O)(=O)N(CC(=O)Nc1cccc([N+](=O)[O-])c1)c1ccc(C)c(C)c1	1.1	1.0	2.9	88.1*	-2.5	6.1	90.2*
CC(C)(C)NC(=O)C(c1cccnc1)N(C(=O)c1cnc[nH]1)c1ccc(C(C)(C)C)cc1 (stereo unspecified)	.	-0.9	5.0	.	-4.0	.	.
O=S(=O)(Nc1cccc2[nH]ncc12)c1cccs1	4.2	-2.2	-1.7	4.2	-2.3	-16.7	.
COC(=O)CC[C@H](/C=C/C(=O)OC(C)(C)C)Sc1ccc(C(C)(C)C)cc1	0.6	-1.0	4.2	.	0.4	.	.
Cc1ccc(C(=O)NCCN2C(=O)C3C4C=CC(C4)C3C2=O)cc1 (stereo unspecified)	-0.3	-2.1	7.0	.	-0.5	.	.
O=C(/C=C/c1ccc(Cl)cc1Cl)N1CCN(c2ccccc2[N+](=O)[O-])CC1	0.9	-0.7	1.7	53.2*	-4.3	5.2	60.0*
CC(C)CNC(=O)OCc1cn(Cc2ccccc2Cl)nn1	-0.9	-1.4	1.4	.	3.2	.	.
CC1CCCCC1C(=O)N1CCC(Oc2cccnc2)CC1 (stereo unspecified)	-0.7	-4.7	-1.5	.	-3.8	.	.
O=S(=O)(CC1NCc2ccccc21)NC1CCCC1 (stereo unspecified)	5.9	-3.7	1.8	.	3.1	.	.
CC(c1ccccc1)C(CC(=O)O)C(=O)NC1CCCCC1 (stereo unspecified)	3.8	1.3	0.8	1.6	-0.3	1.8	.
Oc1ccc(C2C(c3ccccc3)=NN=C(c3ccc(Cl)cc3)N2O)c(O)c1 (stereo unspecified)	26.0	1.6	3.0	59.6*	-3.1	5.0	75.5*
CCc1nc(N2CCN(C(=S)NCCCOC)CC2)c2c3c(sc2n1)CCCC3	-3.0	4.4	12.1	72.3*	-5.0	-2.1	79.6*
SMILES	rCAG RNA binder	UHRF1 MBD2 ctr	LEDGF integ inh	ATG4B inhibitor	MBD2 DNA inh	CSN inh	PLA2 ctr	others
COC1=C(Br)C(=O)c2ncccc2C1=O	4.8	10.5	14.9*	68.8*	-9.7	31.4	-13.4	ATG4B confirm=31.8
Cc1onc(-c2c(Cl)cccc2Cl)c1C(=O)NN1CCCCCC1	-0.2	4.7	-2.3	2.2	0.1	6.9	.
COc1ccccc1OCc1ccc(C(=O)n2nc(C)c(Cl)c2C)o1	0.4	0.7	1.4	75.1*	-6.0	-3.0	77.2*
COc1ccc(CCN(Cc2cccs2)S(=O)(=O)c2ccc(C)c(C)c2)cc1OC	7.0	-0.7	-1.1	.	6.2	.	.
O=C(NCC(c1ccco1)N1CCCC1)c1ccc(S(=O)(=O)Nc2ccccc2Cl)cc1 (stereo unspecified)	30.4	-4.8	-0.8	0.3	-4.0	-3.4	.
O=C1Nc2ccc(F)cc2C12Nc1ccccc1-c1nnc(SCc3ccccc3Cl)nc1O2 (stereo unspecified)	11.3	0.3	-3.5	43.2*	2.8	5.6	77.4*
O=C(O)c1ccc(CSc2nc3ccccc3c(=O)n2-c2ccccc2)cc1	21.7	0.5	3.8	40.9*	7.3	-2.4	58.7*
O=C(CCN1C(=O)/C(=C\c2ccccc2Cl)SC1=S)Nc1cccnc1	6.5	1.3	-1.4	-3.1	0.8	1.7	.
CC1CCCN(C(=O)Cc2cn(Cc3cccc(Cl)c3)c3ccccc23)C1 (stereo unspecified)	-4.6	1.7	0.3	47.7*	2.2	2.7	55.8*
Cc1cccc(-c2cccc3c4c([nH]c23)[C@@H]2C[C@H](N(C)C(=O)c3cccc(Cl)c3)[C@H]([C@H](C)O)CN2CC4)c1	7.5	4.3	-0.1	.	-0.5	.	.
Cc1ccc2cc3cc(C(=O)N4CC(C)CC(C)C4)oc3nc2c1 (stereo unspecified)	-0.9	-2.9	-3.2	44.9*	-6.2	2.4	56.9*
Cc1ccccc1CS(=O)(=O)Cc1ccc(C(=O)Nc2cccc(C)c2C)o1	4.6	-1.0	3.1	.	0.9	.	.
